In ChEMBL document CHEMBL4002556, “Acetophenone Monomers from Acronychia trifoliolata” (J Nat Prod, 2016):

How the values were obtained:
Format in all cases: functional, cell-based
A549 = experiment: Cytotoxicity against human A549 cells assessed as growth inhibition after 48 hrs by SRB assay; conditions: A549, 48 h
Method in brief: (§1)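 Sulforhodamine B (SRB) read-out of antiproliferative effect. IC50 is the concentration giving 50% reduction relative to untreated cells, determined separately for each cell line.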

KB = experiment: Cytotoxicity against human KB cells assessed as growth inhibition after 48 hrs by SRB assay; method in brief: as §1
[1] = Cytotoxicity against human KBVIN cells assessed as growth inhibition after 48 hrs by SRB assay; method in brief: as §1
MDA-MB-231 = experiment: Cytotoxicity against human MDA-MB-231 cells assessed as growth inhibition after 48 hrs by SRB assay; conditions: MDA-MB-231, 48 h; method in brief: as §1
MCF7 = experiment: Cytotoxicity against human MCF7 cells assessed as growth inhibition after 48 hrs by SRB assay; conditions: MCF7, 48 h

Question: With `COc1c2c(c(CC=C(C)C)c(O)c1C(C)=O)OC(C(C)(C)O)C2` (stereo not drawn) as the molecule, how does the IC50 (A549) read?
Answer: > 40 µM

Question: And the IC50 (KB)?
Answer: > 40 µM

Question: What about the IC50 [1] of the same molecule?
Answer: > 40 µM

Question: And the IC50 (MDA-MB-231)?
Answer: > 40 µM

Question: What about the IC50 (MCF7) of the same molecule?
Answer: > 40 µM

Question: With `COc1c(CC=C(C)C)c(O)c2c(c1C(C)=O)OC(C)(C)C(O)C2` (stereo not drawn) as the molecule, how does the IC50 (A549) read?
Answer: > 40 µM

Question: What about the IC50 (KB) of the same molecule?
Answer: > 40 µM

Question: And the IC50 [1]?
Answer: > 40 µM

Question: And the IC50 (MDA-MB-231)?
Answer: > 40 µM

Question: What about the IC50 (MCF7) of the same molecule?
Answer: > 40 µM

Question: Which IC50 (A549) does the source give for `COc1c2c(c(CC=C(C)C)c(O)c1C(C)=O)OC(C)(C)C(O)C2` (stereo not drawn) here?
Answer: 26.6 µM

Question: What about the IC50 (KB) of the same molecule?
Answer: 25.6 µM

Question: What about the IC50 [1] of the same molecule?
Answer: 19.2 µM

Question: What about the IC50 (MDA-MB-231) of the same molecule?
Answer: > 40 µM

Question: What about the IC50 (MCF7) of the same molecule?
Answer: 30.8 µM

Question: For `COc1c2c(c(CCC(C)C)c(O)c1C(C)=O)OC(C)(C)C(O)C2` (stereo not drawn), which IC50 (A549) is on record?
Answer: 19.9 µM

Question: What about the IC50 (KB) of the same molecule?
Answer: 20.4 µM

Question: What about the IC50 [1] of the same molecule?
Answer: 16.2 µM

Question: What about the IC50 (MDA-MB-231) of the same molecule?
Answer: 22.6 µM

Question: And the IC50 (MCF7)?
Answer: 19.4 µM

Question: For `COc1c(CC=C(C)C)c2c(c(O)c1C(C)=O)CC(O)C(C)(C)O2` (stereo not drawn), which IC50 (A549) is on record?
Answer: > 40 µM

Question: And the IC50 (KB)?
Answer: 38.5 µM

Question: And the IC50 [1]?
Answer: 39.7 µM

Question: And the IC50 (MDA-MB-231)?
Answer: > 40 µM

Question: And the IC50 (MCF7)?
Answer: > 40 µM

Question: Which results are given for `COc1c(CC=C(C)C)c2c(c(O)c1C(C)=O)CC(C(C)(C)O)O2` (stereo not drawn)?
Answer: IC50 (A549): > 40 µM; IC50 (KB): > 40 µM; IC50 [1]: > 40 µM; IC50 (MDA-MB-231): > 40 µM; IC50 (MCF7): > 40 µM

Question: Which results are given for `CC(=O)O[C@H]1C(=O)[C@@]2(C)[C@H]([C@H](OC(=O)c3ccccc3)[C@]3(O)C[C@H](OC(=O)[C@H](O)[C@@H](NC(=O)c4ccccc4)c4ccccc4)C(C)=C1C3(C)C)[C@]1(OC(C)=O)CO[C@@H]1C[C@@H]2O` [PACLITAXEL]?
Answer: IC50 (A549): 0.00099 µM; IC50 (KB): 0.0008 µM; IC50 [1]: 1.9 µM
